Test results taken from article PMC3437246 (Biochemistry, 2012).
Read-outs that look alike come from different tables or passages of the source.

Legend:
[1] = molecular target: wt RB69pol (Escherichia phage RB69, UniProt Q38087, D222A/D327A); type: biochemical, bacteriophage RB69; settings: template tC°; for kpol: 23°C, 10 mM Mg2+
Summary of the method: (§1)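 Single-turnover rapid quench was run at 23°C in 66 mM Tris-HCl pH 7.4 using exonuclease-deficient RB69pol. Enzyme plus 5'-32P primer/tC° template was mixed with Mg2+ and varying dNTP for 5 ms to 1 min (final 1 μM enzyme, 90 nM P/T, 10 mM Mg2+). Reactions were EDTA-quenched and resolved on 8 M urea PAGE. kobs came from single-exponential fits, then kpol and Kd,app from a hyperbolic fit; efficiency is kpol/Kd,app.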

[2] = molecular target: RB69pol Y567A mutant (Escherichia phage RB69, UniProt Q38087, D222A/D327A/Y567A); type: biochemical, bacteriophage RB69; settings: for Kpol/Kd,app / kpol: Y567A mutant, template tC°; for kpol: 23°C, 10 mM Mg2+
Summary of the method: as §1

[3] = molecular target: Y567A-P/T binary complex (Escherichia phage RB69, UniProt Q38087, D222A/D327A/Y567A); experiment: Equilibrium fluorescence titration of dNTP opposite tC°; type: binding, bacteriophage RB69; settings: 1mM dNTP added to Y567A-P/T binary complex
Summary of the method: (§2)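 Exonuclease-deficient (D222A/D327A) RB69pol, wild type or Y567A, was expressed in E. coli BL21(DE). Enzyme at 1 μM was mixed with 300 nM 3'-dideoxy (ddC) terminated 13/18mer P/T carrying tC° at template position n, in 66 mM Tris-HCl pH 7.4 with 10 mM MgSO4 at 23°C. Excitation was 364 nm and emission was scanned 380–700 nm. Spectra were corrected for enzyme and buffer fluorescence.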

[4] = molecular target: T1, wt RB69pol-P/T binary complex (Escherichia phage RB69, UniProt Q38087, D222A/D327A); experiment: as above; type: binding, bacteriophage RB69; settings: 1mM dNTP added to wt RB69pol-P/T binary complex
Summary of the method: as §2

[5] = molecular target: T1, wt RB69pol-P/T binary complex; experiment: Stopped-flow fluorescence of tC° quenching on dGTP binding; parameters: species or system bacteriophage RB69; settings: full quenching within instrument dead-time (< 2 ms)
[6] = molecular target: Y567A RB69pol mutant (Escherichia phage RB69, UniProt Q38087, D222A/D327A/Y567A); experiment: as above; parameters: species or system bacteriophage RB69
Y567A RB69pol mutant, sequence (Q38087 whole entry D222A/D327A/Y567A): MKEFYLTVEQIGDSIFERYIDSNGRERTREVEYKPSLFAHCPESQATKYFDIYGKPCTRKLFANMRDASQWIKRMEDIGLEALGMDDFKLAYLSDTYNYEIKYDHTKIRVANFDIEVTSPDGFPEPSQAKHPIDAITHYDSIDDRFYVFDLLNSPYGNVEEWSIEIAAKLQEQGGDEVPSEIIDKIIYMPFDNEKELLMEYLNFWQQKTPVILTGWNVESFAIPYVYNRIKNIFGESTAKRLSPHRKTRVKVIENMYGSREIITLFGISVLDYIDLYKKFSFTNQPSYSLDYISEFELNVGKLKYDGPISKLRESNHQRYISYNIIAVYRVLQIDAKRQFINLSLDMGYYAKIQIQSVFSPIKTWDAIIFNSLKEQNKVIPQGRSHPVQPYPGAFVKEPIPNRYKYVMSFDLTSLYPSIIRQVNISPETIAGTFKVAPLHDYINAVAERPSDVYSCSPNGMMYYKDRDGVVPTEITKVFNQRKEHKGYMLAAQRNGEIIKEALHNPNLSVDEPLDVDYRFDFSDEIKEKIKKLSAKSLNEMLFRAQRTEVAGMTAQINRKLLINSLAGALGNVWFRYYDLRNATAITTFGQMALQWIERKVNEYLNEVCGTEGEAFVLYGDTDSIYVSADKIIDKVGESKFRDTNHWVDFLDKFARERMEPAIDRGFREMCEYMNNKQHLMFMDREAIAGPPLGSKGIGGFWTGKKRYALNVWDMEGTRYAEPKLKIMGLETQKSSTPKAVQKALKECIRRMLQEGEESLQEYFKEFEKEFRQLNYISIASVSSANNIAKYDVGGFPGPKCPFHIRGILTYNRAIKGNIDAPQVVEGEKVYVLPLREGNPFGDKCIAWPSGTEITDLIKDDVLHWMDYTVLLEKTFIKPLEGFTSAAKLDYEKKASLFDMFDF

RB69pol Y567A mutant, sequence (Q38087 whole entry D222A/D327A/Y567A): as above
wt RB69pol, sequence (Q38087 whole entry D222A/D327A): as the sequence (Q38087 whole entry D222A/D327A/Y567A) above, with A567Y counted along it
Y567A-P/T binary complex, sequence (Q38087 whole entry D222A/D327A/Y567A, one chain of several): as the sequence (Q38087 whole entry D222A/D327A/Y567A) above
T1 sequence (Q38087 whole entry D222A/D327A, one chain of several): as the sequence (Q38087 whole entry D222A/D327A/Y567A) above, with A567Y counted along it

Structure (SMILES)	Kpol/Kd,app [1] [M⁻¹ s⁻¹]	fold difference in kpol between dGMP and dAMP [1] [fold]	kpol [1] [s⁻¹]	kpol ([1]; listed as dAMP) [s⁻¹]	fold increase of incorporation efficiency opposite tC° ([2]; Y567A mutant relative to wt RB69pol) [fold]	Kpol/Kd,app [2] [M⁻¹ s⁻¹]	kpol [2] [s⁻¹]	kpol ([2]; listed as dAMP) [s⁻¹]	quenching of tC° fluorescence [3]	quenching of tC° fluorescence [4]	rate of tC° fluorescence quenching [5]	rate of tC° fluorescence quenching [6] [s⁻¹]
Nc1ncnc2c1ncn2[C@H]1C[C@H](O)[C@@H](COP(=O)(O)OP(=O)(O)OP(=O)(O)O)O1 [dATP]	3500	40	6 ± 0.2	6	200	700000	180 ± 10	180	~15%	–	–	–
Nc1nc2c(ncn2[C@H]2C[C@H](O)[C@@H](COP(=O)(O)OP(=O)(O)OP(=O)(O)O)O2)c(=O)[nH]1 [dGTP]	1.8e+06	–	250 ± 7	–	–	4.3e+07	170 ± 10	–	about 30%	about 30%	greater than 500 s^−1	> 500
